core dimer inh: HCV core protein dimerization inhibition; AID 1899; TR-FRET GST/Flag-core106 dimerization, 1536-well; 300,000 tested, 0.33% active; inhibition, % at 5 µM;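 active = inhibition above the mean of all tested compounds plus 3 SD, set per screening campaign, cut at about 45% in these data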
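assay system = GST-tagged and Flag-tagged HCV core protein residues 1-106 | controls = unlabelled core106 and no-GST-core106 wells | incubation = compound-protein-antibody incubation 4 h at 22.5 °C | probe or stimulus = Eu donor and XL665 acceptor anti-tag antibodies | read-out = % inhibition based on acceptor/donor emission ratio | signal = TR-FRET 671 and 617 nm emission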
TDP2 inh: TDP2 (human) inhibition, absorbance primary screen; O95551; recombinant TDP2, T5PNP hydrolysis, p-nitrophenol absorbance 415 nm; inhibition, % at 12.8 µM; 370,000 tested, 0.34% active; AID 720702;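 active = inhibition above the mean of all tested compounds plus 3 SD, set per campaign, cut at about 25% in these data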;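 also: 0% = DMSO with enzyme and 100% = buffer with substrate but no TDP2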
Target sequence (O95551 whole entry, looked up): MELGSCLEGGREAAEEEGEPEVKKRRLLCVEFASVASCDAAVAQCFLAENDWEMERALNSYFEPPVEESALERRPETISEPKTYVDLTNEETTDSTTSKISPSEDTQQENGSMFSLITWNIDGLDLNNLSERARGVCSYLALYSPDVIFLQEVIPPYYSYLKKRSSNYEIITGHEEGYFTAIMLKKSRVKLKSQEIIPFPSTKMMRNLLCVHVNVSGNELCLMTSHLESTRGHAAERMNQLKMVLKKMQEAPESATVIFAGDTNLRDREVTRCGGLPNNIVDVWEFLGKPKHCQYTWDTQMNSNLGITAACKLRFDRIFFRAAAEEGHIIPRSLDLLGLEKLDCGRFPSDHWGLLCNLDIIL
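Test system: Human TDP2 enzyme | Reagent: 5 mM T5PNP | Compound dosing: 12.8 µM single point, 1% DMSO | Incubation: Enzyme reaction with compound for 2 h at 37 °C | Technique: p-Nitrophenol epi absorbance | Read-out: % inhibition relative to enzyme-containing and enzyme-free wells | Benchmarks: High control without enzyme, low control DMSO plus TDP2 | Replicates: Singlicate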
LEDGF integ inh: blocks HIV-1 LEDGF/p75-dependent DNA integration; TR-FRET IN-LEDGF/p75 DNA integration, Eu/Cy5; inhibition, % at 3.7 µM; 370,000 tested, 0.64% active; AID 743269;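 active = inhibition above the screen-wide mean plus 3 SD, cut at about 13% in these data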;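 also: signal is the Cy5 over europium emission ratio at 671 and 618 nm; 0% = plate median of compound wells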
UHRF1 binding: UHRF1 methyl-DNA binding inhibition; inhibition, % at 4.4 µM; Q96T88; UHRF1 binding to methylated oligo, TR-FRET; 370,000 tested, 0.75% active; in the data active = inhibition above about 21%;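 also: UHRF1 SRA domain binding a hemimethylated CpG hairpin DNA probe; 0% = median of test compound wells and 100% = reference inhibitor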
MBD2 inh: blocks human MBD2 binding to methylated DNA | 370,000 tested, 0.31% active | TR-FRET, MBD2 binding to methylated oligonucleotide | Q9UBB5 | inhibition, % at 4.4 µM; in the data active = inhibition above about 13%
TDP2 confirm: confirmation of human TDP2 inhibitors; shares compounds with TDP2 inh; recombinant human TDP2, absorbance read-out; inhibition, % at 12.8 µM; 1,100 tested, 22% active; in the data active = inhibition above about 25%;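 also: 0% = vehicle with enzyme and 100% = no enzyme buffer only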
IN multimer act: counter-screen for LEDGF/p75 integration inhibitors: HIV-1 integrase multimerization activators. shares compounds with LEDGF integ inh. TR-FRET HIV-1 integrase multimerization, biochemical. activation, % at 7.7 µM. 2,000 tested, 17% active. AID 1053131; in the data active = activation above about 8.9%
TRFRET interf: counter-screen for LEDGF/p75 integration inhibitors: TR-FRET optical interference; shares compounds with LEDGF integ inh; TR-FRET optical interference counterscreen, HIV-1 IN multimerization; inhibition, % at 7.7 µM; 2,000 tested, under 10 active; AID 1053135;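 active = inhibition above the mean over all tested compounds plus 3 SD, which no compound reached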;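 also: 0% = integrase with antibodies and DMSO and 100% = antibodies without integrase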
IN-LEDGF confirm: LEDGF/p75-dependent HIV-1 integration inhibition, confirmation; inhibition, % at 3.7 µM; 2,000 tested, 36% active; TR-FRET LEDGF/p75-dependent HIV-1 integration, biochemical; shares compounds with LEDGF integ inh; AID 1053136; in the data active = inhibition above about 14%
Active calls of the source: *. Only some compounds are listed: those with a hit (about 1.8% of all), similar ones and a draw of the others.

How did O=C(CCn1nnc(-c2cccs2)n1)N1CCOCC1 do in these assays?
TDP2 inh: 5; LEDGF integ inh: -2; UHRF1 binding: 2; MBD2 inh: 2

Results for O=C(O)CSc1cc(NS(=O)(=O)c2ccc(Br)cc2)c2ccccc2c1O ?
core dimer inh: -13; TDP2 inh: 70*; LEDGF integ inh: 25*; UHRF1 binding: -6; MBD2 inh: -9; TDP2 confirm: 56*; IN multimer act: 1; TRFRET interf: -2; IN-LEDGF confirm: 51*

What do the screens show for `CCN1CCN(C2=C(NS(=O)(=O)c3ccc(NC(C)=O)cc3)C(=O)c3ccccc3C2=O)CC1`?
core dimer inh: -34; TDP2 inh: 20; LEDGF integ inh: 1; UHRF1 binding: -8; MBD2 inh: -16

How did COC(=O)Nc1ccc2c(c1)ncn2C1CCCCC1 do in these assays?
core dimer inh: 2; TDP2 inh: 3; LEDGF integ inh: -2; UHRF1 binding: 1; MBD2 inh: 1

How did O=C(COc1ccc(F)c(Cl)c1)c1ccc[nH]1 do in these assays?
core dimer inh: 11; TDP2 inh: 2; LEDGF integ inh: 5; UHRF1 binding: -1; MBD2 inh: -3

What do the screens show for `Cc1ccc(NC(=O)OC2CC3CC2[C@H]2CCCCN2[C@H]3Cc2ccccc2)cc1` (some centres not stated)?
TDP2 inh: 8; LEDGF integ inh: 4; UHRF1 binding: -1; MBD2 inh: -2

Results for CC(C)C[C@@H]1COc2cc(Br)ccc2S(=O)(=O)N1Cc1cn(CCC2OCCCO2)nn1 ?
TDP2 inh: -6; LEDGF integ inh: 1; UHRF1 binding: 6; MBD2 inh: -1

What do the screens show for `CN(C)c1ccc2nc3ccc(=O)cc-3sc2c1`?
TDP2 inh: 31*; LEDGF integ inh: 73*; UHRF1 binding: 55*; MBD2 inh: 12; TDP2 confirm: 13; IN multimer act: 85*; TRFRET interf: -303; IN-LEDGF confirm: 82*

What do the screens show for `COc1ccc(C(=O)C[n+]2ccc3c(c2)nc(Cc2ccccc2)n3C)cc1`?
TDP2 inh: -4; LEDGF integ inh: 0; UHRF1 binding: 4; MBD2 inh: 5

What do the screens show for `CN(C)c1cc(Cl)c2nonc2c1N`?
core dimer inh: -5; TDP2 inh: 66*; LEDGF integ inh: 26*; UHRF1 binding: 12; MBD2 inh: 10; TDP2 confirm: 54*; IN multimer act: 1; TRFRET interf: -4; IN-LEDGF confirm: 11

What do the screens show for `CC(C)CN1C(=O)[C@@]2(CC(=O)N(C)C2c2ccccc2)c2cc(-n3cc(CCCC#N)nn3)ccc21` (some centres not stated)?
TDP2 inh: -4; LEDGF integ inh: 0; UHRF1 binding: 1; MBD2 inh: -5

How did O=C(CC(=O)OCc1ccccc1)OCc1ccccc1 do in these assays?
TDP2 inh: -4; LEDGF integ inh: 7; UHRF1 binding: -2; MBD2 inh: 1

How did C[C@@H]1COc2cc(F)ccc2S(=O)(=O)N1C do in these assays?
TDP2 inh: -4; LEDGF integ inh: 0; UHRF1 binding: 0; MBD2 inh: 5

Bioassay records (PubChem BioAssay)
